This is a sample that favours compounds with a hit; in the whole collection about 2.5% have one here.
PAD4 inh: human PAD4 inhibitors, primary screen, biochemical, fluorescence polarization, 1536-well format; Protein-arginine deiminase type-4 (Homo sapiens), Q9UM07; recombinant PAD4, RCA probe fluorescence polarization; inhibition, % at 6.36 µM; 330,000 tested, 0.41% active;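 active means percent inhibition above a cutoff equal to the mean of all tested compounds plus 3 SD, cut at about 15% in these data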;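 further: 0% = PAD4 with RCA probe and DMSO and 100% = probe without PAD4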
TDP2 inh: human TDP2 enzyme inhibitors, primary screen, biochemical, epi absorbance, recombinant enzyme. 370,000 tested, 0.34% active. AID 720702, 2013. Tyrosyl-DNA phosphodiesterase 2 (Homo sapiens), O95551. T5PNP hydrolysis, p-nitrophenol absorbance 415 nm. inhibition, % at 12.8 µM;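 active means inhibition above the mean of all tested compounds plus 3 SD, set per campaign, cut at about 25% in these data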;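 further: 0% = DMSO with enzyme and 100% = buffer with substrate but no TDP2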
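Incubation: 2 h at 37 °C; Test system: recombinant human TDP2; Quantity: enzyme 120 nM; Read-out basis: percent inhibition; Medium: 50 mM Tris-HCl pH 7.5 with Mg2+, KCl, DTT, BSA; Repeats: single replicate; Compound: 12.8 µM single point, 1% DMSO; Signal: epi absorbance; Reagent: 5 mM T5PNP chromogenic substrate; Benchmarks: no-enzyme high, DMSO-plus-enzyme low.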
GSTO1 inh: inhibitors of recombinant GSTO1, primary screen, counter-screen for RBBP9 inhibitor project, biochemical, fluorescence polarization; activity-based probe fluorescence polarization; 300,000 tested, 1.1% active; AID 1974, 2009; inhibition, % at 5.96 µM;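 active means inhibition above the campaign mean inhibition plus 3 SD, cut at about 35% in these data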;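 further: 0% = GSTO1-1 with DMSO and 100% = wells lacking GSTO1-1 enzyme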
eLon inh: inhibitors of E. coli Lon protease, primary screen, biochemical, fluorescence polarization | purified E. coli Lon protease | inhibition, % at 7.94 µM | 360,000 tested, 0.42% active | AID 602123, 2011; in the data active means inhibition above about 13%, passing the limit was not always enough;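 further: 0% = enzyme with probe and DMSO and 100% = no enzyme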
PRMT1 FP inh: PRMT1 methyltransferase inhibitors, primary screen, biochemical, fluorescence polarization; Protein arginine N-methyltransferase 1 (Homo sapiens), Q99873; recombinant PRMT1, activity-based probe fluorescence polarization; inhibition, % at 2.79 µM; 370,000 tested, 1.3% active; AID 652257, 2013;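 active means inhibition above about 21% made by adding two undisclosed values, limit read from the data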
Target sequence (Q99873 whole entry, looked up): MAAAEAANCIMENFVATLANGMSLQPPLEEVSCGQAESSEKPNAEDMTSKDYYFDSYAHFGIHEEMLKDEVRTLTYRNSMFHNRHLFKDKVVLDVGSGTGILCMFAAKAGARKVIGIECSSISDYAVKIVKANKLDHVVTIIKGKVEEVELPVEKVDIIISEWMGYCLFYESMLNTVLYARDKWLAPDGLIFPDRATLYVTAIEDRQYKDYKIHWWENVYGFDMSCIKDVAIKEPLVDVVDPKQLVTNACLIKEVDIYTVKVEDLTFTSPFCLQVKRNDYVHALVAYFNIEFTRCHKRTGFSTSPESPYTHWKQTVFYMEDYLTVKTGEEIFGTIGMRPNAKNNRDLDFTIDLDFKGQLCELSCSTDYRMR
TDP2 confirm: human TDP2 enzyme inhibitors, retest, confirmation, biochemical, epi absorbance, recombinant enzyme. 1,100 tested, 22% active. absorbance read-out. inhibition, % at 12.8 µM. shares compounds with TDP2 inh; in the data active means inhibition above about 25%;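 further: 0% = vehicle with enzyme and 100% = no enzyme buffer only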
Starred values were filed as active, the others as inactive.

What do the screens show for `CCOC(=O)C1CCN(CC(=O)N2C(C)CCCC2C)CC1` (centres undefined)?
PAD4 inh: -2; TDP2 inh: 27*; GSTO1 inh: 5; eLon inh: 1; PRMT1 FP inh: 2; TDP2 confirm: 1

Results for O=S(=O)(Nc1c(S(=O)(=O)c2ccccc2)c2nc3ccccc3nc2n1C1CCCCC1)c1ccccc1 ?
PAD4 inh: -8; TDP2 inh: 89*; GSTO1 inh: 49*; eLon inh: -1; PRMT1 FP inh: 0; TDP2 confirm: 84*

How did CCOC(=O)c1c(C)[nH]c(C(=O)CN2CC(C)OC(C)C2)c1C (centres undefined) do in these assays?
PAD4 inh: 0; TDP2 inh: 29*; GSTO1 inh: -3; eLon inh: -4; PRMT1 FP inh: 2; TDP2 confirm: 1

What do the screens show for `O=C(O)CC1S/C(=N/N=C/C=C/c2ccccc2[N+](=O)[O-])NC1=O` (centres undefined)?
PAD4 inh: 0; TDP2 inh: -16; GSTO1 inh: -2; eLon inh: 1; PRMT1 FP inh: 1

How did O=C(N[C@@H]1C[C@@H]2O[C@@H](CO)CC[C@@H]2O[C@@H]1CCc1ccc(-c2cccnc2)cc1)c1cccc(F)c1 do in these assays?
TDP2 inh: -3; PRMT1 FP inh: 1

What do the screens show for `O=C(O)COc1ccccc1/C=C1\C(=O)Nc2ccc(Br)cc21`?
PAD4 inh: -1; TDP2 inh: 29*; GSTO1 inh: 22; eLon inh: -3; PRMT1 FP inh: 0; TDP2 confirm: 14

How did CC(C)CN(C(=O)CCc1ccccc1Cl)c1c(N)n(Cc2ccccc2)c(=O)[nH]c1=O do in these assays?
PAD4 inh: 1; TDP2 inh: 27*; GSTO1 inh: 0; eLon inh: 1; PRMT1 FP inh: 0; TDP2 confirm: -5

How did O=C(Nc1ccnn1C1CCN(Cc2ccc(CO)o2)CC1)c1cccc(F)c1 do in these assays?
TDP2 inh: -5; eLon inh: -1; PRMT1 FP inh: -1

Results for CC(=O)N[C@@H]1C[C@@H]2O[C@H](CO)CC[C@@H]2O[C@@H]1CCc1ccc(-c2ccc(F)cc2)cc1 ?
TDP2 inh: -3; PRMT1 FP inh: -1

What do the screens show for `O=C(Nc1c(-c2ccccc2)[nH][nH]c1=O)c1ccc2c(c1)OCO2`?
TDP2 inh: 48*; PRMT1 FP inh: 5; TDP2 confirm: 23

Results for N#Cc1cccc(NC(=O)OCCN2C(=O)CCC23CCC(c2ccc(Cl)cc2)CC3)c1 (centres undefined) ?
TDP2 inh: 7; PRMT1 FP inh: -2

How did CCOc1ccc(CCNC(=O)CN2C(=O)CCSc3ccccc32)cc1OCC do in these assays?
PAD4 inh: 0; TDP2 inh: -1; GSTO1 inh: 2; eLon inh: -2; PRMT1 FP inh: 2

Results for Nc1ccccc1SCC(=O)Nc1ccc(N2CCOCC2)cc1 ?
PAD4 inh: -8; TDP2 inh: 28*; GSTO1 inh: 11; eLon inh: -9; PRMT1 FP inh: -2; TDP2 confirm: 7

What do the screens show for `O=C(C(=O)N1CCC(CNC(=O)C2COc3ccccc3O2)CC1)c1cccs1` (centres undefined)?
TDP2 inh: 9; PRMT1 FP inh: 3

What do the screens show for `COc1ccc(-c2oc(NC(=O)CSc3ncn[nH]3)c(C#N)c2-c2ccc(OC)cc2)cc1`?
PAD4 inh: 4; GSTO1 inh: 7; eLon inh: 10

Results for CN1OC[C@@H]2CN(Cc3cc(Cl)cc(Cl)c3)[C@H](c3cccc(-c4ccc(C#N)cc4)c3)C[C@@H]21 ?
TDP2 inh: 4; eLon inh: -3; PRMT1 FP inh: 3

What do the screens show for `CCOc1ccc2nc(SCC(=O)NCC3CCCO3)c(C#N)cc2c1` (centres undefined)?
PAD4 inh: 4; TDP2 inh: 27*; GSTO1 inh: -2; eLon inh: 7; PRMT1 FP inh: 1; TDP2 confirm: -2

High-throughput results: PubChem BioAssay, The Scripps Research Institute Molecular Screening Center
